One series has as its system Plasma. The series is described as follows: Cmax in CD-1 mouse plasma at 10 mg/kg, po after 6 hrs by LC/MS analysis. The format is ADME, organism-based. More on the design: dose 10 mg/kg, route oral. The following applies: in vivo.
A short description of series [1]: Cytotoxicity against mouse ScN2a-cl3 cells after 5 days by calcein-AM assay. The format is cell-based, N2a-cl3. The following applies: read-out: LD50. The method in brief:
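Run alongside every EC50 measurement. Toxicity toward ScN2a-cl3 cells scored with the fluorescent probe calcein-AM.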

The next series deals with Brain. The series can be described thus: Cmax in CD-1 mouse brain at 10 mg/kg, po after 6 hrs by LC/MS analysis. The following applies: in vivo. Details: dose 10 mg/kg, route oral. It counts as ADME, organism-based.
Series [2] can be described thus: AUC (0 to 6 hrs) in CD-1 mouse plasma at 10 mg/kg, po by LC/MS analysis. It counts as ADME, organism-based. Details: time < 6 hr, dose 10 mg/kg, route oral.
The test system of another series is Liver. The series can be described thus: Half life in mouse liver microsomes at 1 uM by LC/MS/MS analysis. It counts as ADME, Microsome. (In general: Liver microsomes are a subcellular fraction often used to study metabolism.)
Series [3] in a line: AUC (0 to 6 hrs) in CD-1 mouse brain at 10 mg/kg, po by LC/MS analysis. The format is ADME, organism-based. More on the design: time < 6 hr, dose 10 mg/kg, route oral.
Series [4] in a line: Ratio of drug level in brain to plasma in CD-1 mouse at 10 mg/kg, po. It counts as ADME, organism-based. The note with it: brain and plasma, read-out: BPR. More on the design: dose 10 mg/kg, route oral.

Structures are written as SMILES.

For orientation: Cmax means the maximum level reached in the sampled fluid or tissue. In general, AUC(0-t) refers to the area under the concentration-time curve up to a stated or last time point. A low value points to less exposure.

Turning to `CCN1CCN(c2ccc(NC(=O)c3ccc(-c4ccccn4)cc3)cc2)CC1`, the Cmax in the series with Plasma came to 280 nM; in the series with Brain, 6230 nM. Further, the CC50 at 120 h in series [1] is greater than 10 µM. Also, the AUC(0-t) at 6 h in series [2] stood at 1.05 µM·h; in series [3], 24.2 µM·h. This compound also returned a t1/2 in the series on Liver of 27 min.
For `CCN1CCN(c2ccc(NC(=O)c3ccc(-c4cccnc4)cc3)cc2)CC1`, the values for the maximum concentration (Cmax) in the series on Plasma and with Brain were 210 nM and 1440 nM, respectively. The CC50 at 120 h in series [1] was greater than 10 µM. The results for the AUC(0-t) at 6 h in series [2] and in series [3] were 0.25 µM·h and 3.32 µM·h, respectively. In the series on Liver, this compound gave a t1/2 of 29.2 min.
In the case of `CCN1CCN(c2ccc(NC(=O)c3ccc(-c4ccncc4)cc3)cc2)CC1`, the CC50 at 120 h in series [1] was greater than 10 µM.
Consider `CC(C)N1CCN(c2ccc(NC(=O)c3ccc(-c4ccccn4)cc3)cc2)CC1`, for which the peak concentration (Cmax) worked out at 320 nM in the series with Plasma and 90 nM with Brain. Besides, in series [1], the CC50 at 120 h was greater than 10 µM. For the same compound, the figures for the area under the curve AUC(0-t) at 6 h in series [2] and in series [3] were 1.2 µM·h and 0.28 µM·h, respectively.
Consider `CC(C)N1CCN(c2ccc(NC(=O)c3ccc(-c4ccccn4)cc3)nc2)CC1`, for which the Cmax in the series with Plasma was found to be 340 nM; in the series with Brain, 6000 nM. In addition, the CC50 at 120 h in series [1] was greater than 10 µM. Moreover, the AUC(0-t) at 6 h in series [2] is 1.26 µM·h; in series [3], 22.3 µM·h.
For `CC(C)N1CCN(c2ccc(NC(=O)c3ccc(-c4ccccn4)cc3)cn2)CC1`, the CC50 at 120 h in series [1] is greater than 10 µM.
For the compound `CC(C)N1CCN(c2ccc(NC(=O)c3ccc(-c4ccccn4)cc3)c(F)c2)CC1`, the maximum concentration (Cmax) was 650 nM in the series on Plasma and 17300 nM in the series with Brain. In addition, in series [1], the CC50 at 120 h is greater than 10 µM. Further, the figures for the area under the curve AUC(0-t) at 6 h in series [2] and in series [3] were 1.46 µM·h and 39.8 µM·h, respectively.
For `CC(C)N1CCN(c2ccc(NC(=O)c3ccc(-c4ccccn4)cc3)cc2F)CC1`, the Cmax was 460 nM with Plasma and 6750 nM in the series on Brain. In addition, the CC50 at 120 h in series [1] is greater than 10 µM. Further, the figures for the AUC(0-t) at 6 h in series [2] and in series [3] were 2.28 µM·h and 28.7 µM·h, respectively.
Consider `CN1CCN(c2ccc(NC(=O)c3ccc(-c4ccccc4)cc3)cc2)CC1`, for which, in series [1], the CC50 at 120 h was greater than 5 µM.
In the case of `CCN1CCN(c2ccc(NC(=O)c3ccc(-c4ccccc4)cc3)cc2)CC1`, the figures for the Cmax in the series on Plasma and with Brain were 370 nM and 7950 nM, respectively. The AUC(0-t) at 6 h in series [2] turned out to be 1.09 µM·h; in series [3], 25.4 µM·h. Further, in series [4], the Kp was no more than 10.
Take `CC(C)N1CCN(c2ccc(NC(=O)c3ccc(-c4ccccc4)cc3)cc2)CC1`: the values for the highest concentration (Cmax) in the series with Plasma and in the series with Brain were 270 nM and 2520 nM, respectively. Also, the CC50 at 120 h in series [1] was greater than 10 µM. Moreover, the values for the AUC(0-t) at 6 h in series [2] and in series [3] were 0.97 µM·h and 7.48 µM·h, respectively. The Kp in series [4] was no more than 10.
